Columns and labels:
Plasmodium falciparum [1] = experiment: In vitro anti-MDR effect in mefloquine resistant TM91C235 cell lines at 50 ng/ml concentration in the presence of 5 ng/mL mefloquine; assay type: functional
Outline: (§1)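 Mefloquine was held at 5 ng/mL, combined with test agent. Parasites (TM91C235) were in erythrocytes at 0.2% parasitemia and 1% hematocrit, in folate/PABA-free RPMI-1640 with human plasma or Albumax. Incubation was 66 h at 37 °C in 5% CO2/5% O2/90% N2, with 3H-hypoxanthine added for the last 24 h. Incorporation was counted after freeze-lysis and harvesting.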

Plasmodium falciparum [2] = experiment: In vitro anti-MDR effect in mefloquine resistant TM91C235 cell lines at 5000 ng/ml concentration in the presence of 5 ng/mL mefloquine; assay type: functional; outline: as §1
[3] = (§2) Fractional inhibitory concentration (FIC) tested against RCS cells, isolate from Brazil.; assay type: functional, Plasmodium falciparum
Outline: (§3)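 Parasite growth read by [3H]hypoxanthine incorporation in erythrocytes at 0.2% parasitemia and 1% hematocrit. Medium: folate- and PABA-free RPMI-1640 with 10% heat-inactivated human plasma or Albumax. Cultures were kept at 37 °C under 5% CO2/5% O2/90% N2, with label added at 42 h and 66 h total incubation. Counts were taken after freeze-thaw harvest, IC50 came from nonlinear logistic fits, and FIC index was derived from isobologram.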

Plasmodium falciparum [4] = experiment: Fractional inhibitory concentration (FIC) tested against TM91C235 isolate.; assay type: functional; outline: as §3
Plasmodium falciparum [5] = experiment: In vitro anti-MDR effect in mefloquine resistant TM91C235 cell lines at 500 ng/ml concentration in the presence of 5 ng/mL mefloquine; assay type: functional; outline: as §1
Plasmodium falciparum [6] = experiment: In vitro anti-MDR effect in chloroquine and mefloquine resistant TM91C235 cell lines at 5000 ng/ml concentration; assay type: functional
Outline: (§4)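 TM91C235 P. falciparum in erythrocytes at 0.2% parasitemia and 1% hematocrit, in folate- and PABA-free RPMI-1640 with 10% heat-inactivated human plasma or Albumax. Incubated 66 h at 37 °C under 5% CO2/5% O2/90% N2, with 3H-hypoxanthine added at 42 h. Cells lysed by freezing at -70 °C and harvested; inhibition of isotope incorporation read by scintillation counting.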

Plasmodium falciparum [7] = experiment: Fractional inhibitory concentration (FIC) against Plasmodium falciparum W2 of equimolar (1:1) combination dose with chloroquine; assay type: functional; outline: as §3
[8] = (§5) Fractional inhibitory concentration (FIC) tested against Peruvian PC49 cells, isolate from South America; assay type: functional, Plasmodium falciparum; outline: as §3
Plasmodium falciparum [9] = experiment: In vitro anti-MDR effect in chloroquine and mefloquine resistant TM91C235 cell lines at 500 ng/ml concentration; assay type: functional; outline: as §4
Plasmodium falciparum [10] = experiment: In vitro anti-MDR effect in chloroquine and mefloquine resistant TM91C235 cell lines at 50 ng/ml concentration; assay type: functional; outline: as §4
Plasmodium falciparum [11] = experiment: In vitro anti-MDR effect in chloroquine resistant TM91C235 cell lines at 50 ng/ml concentration in the presence of 10 ng/mL chloroquine; assay type: functional
Outline: (§6)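 Test agent was combined with chloroquine at 10 ng/mL. TM91C235 was cultured in erythrocytes at 0.2% parasitemia and 1% hematocrit, in folate- and PABA-free RPMI-1640, for 66 h at 37 °C under 5% CO2/5% O2/90% N2. 3H-hypoxanthine was added at 42 h, and cell suppression was taken from scintillation counts of harvested lysates.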

Plasmodium falciparum [12] = experiment: In vitro anti-MDR effect in chloroquine resistant TM91C235 cell lines at 500 ng/ml concentration in the presence of 10 ng/mL chloroquine; assay type: functional; outline: as §6
Plasmodium falciparum [13] = experiment: In vitro anti-MDR effect in chloroquine resistant TM91C235 cell lines at 5000 ng/ml concentration in the presence of 10 ng/mL chloroquine; assay type: functional; outline: as §6
[14] = as §5; assay type: functional; outline: as §3
[15] = as §2; assay type: functional; outline: as §3
Plasmodium falciparum [16] = experiment: Fractional inhibitory concentration (FIC) against Plasmodium falciparum W2 at equimolar (1:1) combination dose with chloroquine; assay type: functional; outline: as §3
Plasmodium falciparum [17] = experiment: Fractional inhibitory concentration (FIC) tested against TM91C235 cells, isolate from South east Asia.; assay type: functional; outline: as §3
Plasmodium falciparum [18] = experiment: Fractional inhibitory concentration (FIC) tested against TM91C235 cells, isolate from South east Asia; assay type: functional; outline: as §3
Plasmodium falciparum [19] = experiment: Fractional inhibitory concentration (FIC) (1:1 combination of compound and chloroquine) was tested in Plasmodium falciparum W2 clone.; assay type: functional; outline: as §3

Compound: CN(C)CCCCN1c2ccccc2CCc2ccccc21
- Suppression (Plasmodium falciparum [1]): 43%
- Suppression (Plasmodium falciparum [2]): 95%
- FIC [3]: 0.52
- FIC (Plasmodium falciparum [4]): 0.26
- Suppression (Plasmodium falciparum [5]): 70%
- Suppression (Plasmodium falciparum [6]): 96%
- FIC (Plasmodium falciparum [7]): 0.23
- FIC [8]: 0.62
- Suppression (Plasmodium falciparum [9]): 73%
- Suppression (Plasmodium falciparum [10]): 59%
- Suppression (Plasmodium falciparum [11]): 99%
- Suppression (Plasmodium falciparum [12]): 99%
- Suppression (Plasmodium falciparum [13]): 100%

Compound: c1ccc2c(c1)Sc1ccccc1N2CCCCN1CCCCC1
- FIC [3]: 0.68
- FIC (Plasmodium falciparum [4]): 0.52
- FIC (Plasmodium falciparum [7]): 0.49
- FIC [8]: 0.83

Compound: COc1ccc(CCN(C)CCCC(C#N)(c2ccc(OC)c(OC)c2)C(C)C)cc1OC (configuration not stated) [VERAPAMIL]
- FIC [14]: 0.61
- FIC (Plasmodium falciparum [7]): 0.51
- FIC [15]: 0.63

Compound: CN1CCN(CCCCN2c3ccccc3Sc3ccccc32)CC1
- FIC [3]: 0.49
- FIC (Plasmodium falciparum [4]): 0.48
- FIC (Plasmodium falciparum [7]): 0.4
- FIC [8]: 0.98

Compound: CCN(CC)CCCCN1c2ccccc2C=Cc2ccccc21
- FIC [3]: 0.39
- FIC (Plasmodium falciparum [4]): 0.33
- FIC (Plasmodium falciparum [7]): 0.53
- FIC [8]: 0.6

Compound: CN1CCN(CCCCN2c3ccccc3CCc3ccccc32)CC1
- FIC [3]: 0.66
- FIC (Plasmodium falciparum [4]): 0.54
- FIC (Plasmodium falciparum [7]): 0.52

Compound: CN(C)CCCCN1c2ccccc2Sc2ccccc21
- Suppression (Plasmodium falciparum [1]): 2%
- Suppression (Plasmodium falciparum [2]): 92%
- Suppression (Plasmodium falciparum [5]): 31%
- Suppression (Plasmodium falciparum [6]): 92%
- FIC (Plasmodium falciparum [16]): 0.23
- Suppression (Plasmodium falciparum [9]): 27%
- Suppression (Plasmodium falciparum [10]): 17%
- FIC [15]: 0.51
- Suppression (Plasmodium falciparum [11]): 30%
- FIC (Plasmodium falciparum [17]): 0.28
- Suppression (Plasmodium falciparum [12]): 97%
- Suppression (Plasmodium falciparum [13]): 100%

Compound: CCN(CC)CCCCCN1c2ccccc2CCc2ccccc21
- FIC [3]: 0.36
- FIC (Plasmodium falciparum [4]): 0.48
- FIC (Plasmodium falciparum [7]): 0.44
- FIC [8]: 0.82

Compound: c1ccc(CN(CCCCN2c3ccccc3Sc3ccccc32)Cc2ccccc2)cc1
- Suppression (Plasmodium falciparum [1]): 0%
- Suppression (Plasmodium falciparum [2]): 9%
- Suppression (Plasmodium falciparum [5]): 3%
- Suppression (Plasmodium falciparum [6]): 22%
- Suppression (Plasmodium falciparum [9]): 10%
- Suppression (Plasmodium falciparum [10]): 7%
- Suppression (Plasmodium falciparum [11]): 12%
- Suppression (Plasmodium falciparum [12]): 16%
- Suppression (Plasmodium falciparum [13]): 25%

Compound: c1ccc2c(c1)CCc1ccccc1N2CCCCCCN1CCCC1
- FIC [3]: 0.6
- FIC (Plasmodium falciparum [4]): 0.54
- FIC (Plasmodium falciparum [7]): 0.57
- FIC [8]: 0.92

Compound: c1ccc(CN(CCCCN2c3ccccc3CCc3ccccc32)Cc2ccccc2)cc1
- Suppression (Plasmodium falciparum [1]): 14%
- Suppression (Plasmodium falciparum [2]): 19%
- Suppression (Plasmodium falciparum [5]): 22%
- Suppression (Plasmodium falciparum [6]): 13%
- Suppression (Plasmodium falciparum [9]): 17%
- Suppression (Plasmodium falciparum [10]): 11%
- Suppression (Plasmodium falciparum [11]): 6%
- Suppression (Plasmodium falciparum [12]): 8%
- Suppression (Plasmodium falciparum [13]): 13%

Compound: CCN(CC)CCCCCCN1c2ccccc2CCc2ccccc21
- FIC [3]: 0.72
- FIC (Plasmodium falciparum [4]): 0.59
- FIC (Plasmodium falciparum [7]): 0.48

Compound: C1=Cc2ccccc2N(CCCCN2CCCC2)c2ccccc21
- FIC [3]: 0.59
- FIC (Plasmodium falciparum [4]): 0.49
- FIC (Plasmodium falciparum [7]): 0.33
- FIC [8]: 0.74

Compound: CN(CCCCN1c2ccccc2Sc2ccccc21)Cc1ccccc1
- Suppression (Plasmodium falciparum [1]): 0%
- Suppression (Plasmodium falciparum [2]): 13%
- Suppression (Plasmodium falciparum [5]): 0%
- Suppression (Plasmodium falciparum [6]): 35%
- Suppression (Plasmodium falciparum [9]): 18%
- Suppression (Plasmodium falciparum [10]): 13%
- Suppression (Plasmodium falciparum [11]): 14%
- Suppression (Plasmodium falciparum [12]): 27%
- Suppression (Plasmodium falciparum [13]): 62%

Compound: c1ccc2c(c1)Sc1ccccc1N2CCCCN1CCOCC1
- FIC [3]: 0.37
- FIC (Plasmodium falciparum [4]): 0.32
- FIC (Plasmodium falciparum [7]): 0.39
- FIC [8]: 0.81

Compound: c1ccc2c(c1)Sc1ccccc1N2CCCCN1CCCC1
- Suppression (Plasmodium falciparum [1]): 33%
- Suppression (Plasmodium falciparum [2]): 95%
- FIC [3]: 0.51
- FIC (Plasmodium falciparum [4]): 0.25
- Suppression (Plasmodium falciparum [5]): 67%
- Suppression (Plasmodium falciparum [6]): 96%
- FIC (Plasmodium falciparum [7]): 0.21
- FIC [8]: 0.5
- Suppression (Plasmodium falciparum [9]): 70%
- Suppression (Plasmodium falciparum [10]): 38%
- Suppression (Plasmodium falciparum [11]): 99%
- Suppression (Plasmodium falciparum [12]): 99%
- Suppression (Plasmodium falciparum [13]): 100%

Compound: CCN(CC)CCCCN1c2ccccc2Sc2ccccc21
- Suppression (Plasmodium falciparum [1]): 17%
- Suppression (Plasmodium falciparum [2]): 100%
- FIC [3]: 0.41
- FIC (Plasmodium falciparum [18]): 0.29
- Suppression (Plasmodium falciparum [5]): 30%
- Suppression (Plasmodium falciparum [6]): 100%
- FIC [8]: 0.41
- Suppression (Plasmodium falciparum [9]): 38%
- Suppression (Plasmodium falciparum [10]): 26%
- FIC (Plasmodium falciparum [19]): 0.23
- Suppression (Plasmodium falciparum [11]): 31%
- Suppression (Plasmodium falciparum [12]): 99%
- Suppression (Plasmodium falciparum [13]): 100%

Compound: c1ccc2c(c1)CCc1ccccc1N2CCCCN1CCCC1
- Suppression (Plasmodium falciparum [1]): 64%
- Suppression (Plasmodium falciparum [2]): 100%
- FIC [3]: 0.51
- FIC (Plasmodium falciparum [4]): 0.42
- Suppression (Plasmodium falciparum [5]): 96%
- Suppression (Plasmodium falciparum [6]): 100%
- FIC (Plasmodium falciparum [7]): 0.32
- FIC [8]: 0.66
- Suppression (Plasmodium falciparum [9]): 98%
- Suppression (Plasmodium falciparum [10]): 58%
- Suppression (Plasmodium falciparum [11]): 99%
- Suppression (Plasmodium falciparum [12]): 100%
- Suppression (Plasmodium falciparum [13]): 100%

Compound: c1ccc2c(c1)CCc1ccccc1N2CCCCN1CCOCC1
- FIC [3]: 0.89
- FIC (Plasmodium falciparum [4]): 0.54
- FIC (Plasmodium falciparum [7]): 0.31
- FIC [8]: 0.78

Compound: CN(CCCCN1c2ccccc2CCc2ccccc21)Cc1ccccc1
- Suppression (Plasmodium falciparum [1]): 20%
- Suppression (Plasmodium falciparum [2]): 41%
- Suppression (Plasmodium falciparum [5]): 22%
- Suppression (Plasmodium falciparum [6]): 60%
- Suppression (Plasmodium falciparum [9]): 32%
- Suppression (Plasmodium falciparum [10]): 30%
- Suppression (Plasmodium falciparum [11]): 10%
- Suppression (Plasmodium falciparum [12]): 20%
- Suppression (Plasmodium falciparum [13]): 33%

Compound: CCN(CC)CCCCN1c2ccccc2CCc2ccccc21
- Suppression (Plasmodium falciparum [1]): 64%
- Suppression (Plasmodium falciparum [2]): 100%
- FIC [3]: 0.57
- FIC (Plasmodium falciparum [4]): 0.41
- Suppression (Plasmodium falciparum [5]): 95%
- Suppression (Plasmodium falciparum [6]): 100%
- FIC (Plasmodium falciparum [7]): 0.39
- FIC [8]: 0.57
- Suppression (Plasmodium falciparum [9]): 95%
- Suppression (Plasmodium falciparum [10]): 62%
- Suppression (Plasmodium falciparum [11]): 99%
- Suppression (Plasmodium falciparum [12]): 100%
- Suppression (Plasmodium falciparum [13]): 100%

Compound: c1ccc2c(c1)CCc1ccccc1N2CCCCCN1CCCC1
- FIC [3]: 0.37
- FIC (Plasmodium falciparum [4]): 0.55
- FIC (Plasmodium falciparum [7]): 0.48
- FIC [8]: 0.59

Compound: c1ccc2c(c1)CCc1ccccc1N2CCCCN1CCCCC1
- FIC [3]: 0.36
- FIC (Plasmodium falciparum [4]): 0.54
- FIC (Plasmodium falciparum [7]): 0.45
- FIC [8]: 0.73

— ChEMBL document CHEMBL1135479, “Design, synthesis, and evaluation of new chemosensitizers in multi-drug-resistant Plasmodium falciparum” (2002)
